Screening results: PubChem BioAssay, several laboratories
This is a sample that favours compounds with a hit; in the whole collection about 3% have one here.
MEKK2wt PB1 HTS – raises or lowers MEK5 binding to wildtype human MEKK2 PB1 domain; bead flow cytometry, Alexa488-MEK5 binding to MEKK2 WT; actives lie on both sides; actives 1.1% (n = 290,000); AID 1531; binding response (% of control), % at 10 µM; Q9Y2U5; in the data active = binding response below about 67% or above about 130%
MEKK2 mut-MEK5 – signal of MEK5 binding to mutant human MEKK2 PB1 domain. bead flow cytometry, Alexa488-MEK5 binding to MEKK2 mutant. percent response, % at 10 µM. actives 0.35% (n = 290,000). AID 1530; in the data active = percent response above about 24%, passing the limit was not always enough
UBC13 polyUb – inhibitors of human UBC13 polyubiquitin chain formation | P61088 | TR-FRET | inhibition, % at 20 µM | actives 0.47% (n = 330,000) | AID 485273; in the data active = inhibition above about 45%, passing the limit was not always enough
Target sequence (P61088 whole entry, looked up): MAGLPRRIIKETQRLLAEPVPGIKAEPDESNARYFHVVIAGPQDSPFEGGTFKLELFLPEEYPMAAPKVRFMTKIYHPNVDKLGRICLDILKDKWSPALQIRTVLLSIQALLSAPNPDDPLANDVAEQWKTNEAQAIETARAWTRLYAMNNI
Apaf-1 inh – blocks human Apaf-1 apoptosome activity; O14727; reconstituted apoptosome caspase-3 activity, DEVD-Rh110 fluorescence; inhibition, % at 20 µM; actives 0.71% (n = 330,000); active = inhibition of at least 40% at 20 µM;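 note: plate controls were DMSO wells for no effect and DEVD-CHO caspase inhibitor wells for full effect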
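System – cell-free apoptosome with Apaf-1, procaspase-3 and caspase-9 · Buffer or medium – pH 7.5 Hepes buffer with CHAPS, BSA, DTT · Also added – cytochrome c with DEVD-Rh110 · Times – 30 min compound preincubation, 50 min activation, room temperature · Technique – Rh110 fluorescence intensity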
UCH37 inh – inhibitors of human deubiquitinating enzyme UCH37. Q9Y5K5. purified proteasome/UCH37, Ub-AMC cleavage fluorescence. inhibition, % (test concentration not listed). actives 0.33% (n = 330,000). AID 588478;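 active = mean inhibition over replicate wells above about 20%, limit read from the data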;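 note: 0% = compound-free wells with enzyme and 100% = wells lacking proteasome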
Target sequence (Q9Y5K5 whole entry, looked up): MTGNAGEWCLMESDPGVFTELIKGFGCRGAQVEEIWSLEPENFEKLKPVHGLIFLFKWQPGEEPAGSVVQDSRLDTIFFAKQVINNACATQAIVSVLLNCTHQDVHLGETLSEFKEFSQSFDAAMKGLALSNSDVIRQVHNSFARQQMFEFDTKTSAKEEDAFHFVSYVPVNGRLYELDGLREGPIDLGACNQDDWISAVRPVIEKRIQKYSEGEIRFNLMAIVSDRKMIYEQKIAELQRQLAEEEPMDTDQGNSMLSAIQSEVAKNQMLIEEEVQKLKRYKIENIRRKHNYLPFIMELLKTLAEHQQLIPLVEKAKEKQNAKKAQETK
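Material: Human UCH37 enzyme supplied as purified proteasome complex | Schedule: 30 min preincubation with enzyme, 25 min cleavage at room temperature | Detection: AMC fluorescence 355/460 nm | Measure: % inhibition of Ub-AMC cleavage fluorescence | Controls: Wells without proteasome as full block, compound-free enzyme plus substrate as uninhibited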
MEKK3 PB1 HTS – MEKK3-MEK5 PB1 interaction, increase or decrease; Q99759; bead-based flow cytometry, Alexa488-MEK5 binding to MEKK3; actives lie on both sides; 0 = blocked by unlabeled MEK5, 100 = vehicle; binding response (% of control), % at 10 µM; actives 1.4% (n = 290,000);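 active = binding response more than 3 SD above or below the average of its plate-row segment, actives on both sides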;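 note: Alexa488 bead fluorescence after subtracting the streptavidin-only scavenger bead signal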
Casp3 counter – inhibits human caspase-3 in UBC13 counter-screen | Recombinant caspase-3, Caspase-Glo 3/7 luminescence, 60 min | inhibition, % at 20 µM | actives 4% (n = 1,400) | shares compounds with UBC13 polyUb;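 active = mean inhibition across replicates above about 26%, limit read from the data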;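 note: plate controls were DMSO with caspase-3 for no effect and DMSO wells lacking enzyme for full effect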
Target sequence (P42574 whole entry, looked up): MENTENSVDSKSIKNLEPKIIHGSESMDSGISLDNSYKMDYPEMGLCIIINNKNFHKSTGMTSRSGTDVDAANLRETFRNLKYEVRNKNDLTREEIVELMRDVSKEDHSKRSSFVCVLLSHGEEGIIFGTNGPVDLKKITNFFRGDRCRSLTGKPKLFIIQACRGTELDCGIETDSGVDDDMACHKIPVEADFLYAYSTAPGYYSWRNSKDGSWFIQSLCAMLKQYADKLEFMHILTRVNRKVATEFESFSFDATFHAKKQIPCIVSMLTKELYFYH
UBC13 conf – human UBC13 polyubiquitin inhibition, confirmed; shares compounds with UBC13 polyUb; UBC13 polyubiquitination, TR-FRET, biochemical; inhibition, % at 10 µM; actives 68% (n = 1,400); in the data active = inhibition above about 45%
Apaf-1 inh conf2 – confirmation of Apaf-1 inhibitors; shares compounds with Apaf-1 inh; reconstituted apoptosome, caspase-3 DEVD-Rh110 fluorescence; inhibition, % at 20 µM; actives 25% (n = 1,800); AID 504614;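 active = mean inhibition of at least 40% at 20 µM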;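 note: plate controls were DMSO wells for no effect and DEVD-CHO caspase inhibitor control wells for full effect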
Rh110 interf inh – interferes with Rh110 fluorescence, flagging false Apaf-1 inhibitors; shares compounds with Apaf-1 inh; Rh110 fluorescence interference, quenched caspase reaction; activation (fluorescence interference), % at 20 µM; 1,800 tested, under 10 active;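 active = signal rise of 40% or more at 20 µM, treated as a fluorescence artifact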
Apaf1 inh interf – counter-screen for Apaf-1 inhibitors: fluorescence interference, dose response; 460 tested, under 10 active; IC50, µM; AID 588538; shares compounds with Apaf-1 inh; fluorescence interference counterscreen, Apaf-1 assay format; call rule not given here
An asterisk follows results filed as active; u = inconclusive; x = no result given.

SMILES	MEKK2wt PB1 HTS	MEKK2 mut-MEK5	UBC13 polyUb	Apaf-1 inh	UCH37 inh	MEKK3 PB1 HTS	Casp3 counter	UBC13 conf	Apaf-1 inh conf2	Rh110 interf inh	others
COc1ccccc1-c1sc2cc3c(cc2c1-c1ccc(OCCN2CCCCC2)cc1)OCO3	x	x	77.3*	59.4*	-7.6	x	0.3	69.4*	8.5	1.3
O=C(NNC(=O)c1oc2ccccc2c1-n1cccc1)c1ccco1	92.0	1.0	-6.7	8.1	1.9	104.0	x	x	x	x
c1ccc2c(C[C@@H]3CNCCN3CC3CCCCC3)cccc2c1	x	x	59.5*	43.7*	-0.1	x	2.1	58.3*	7.5	9.4
CN(C)c1ccc(-c2nc3ccccn3c2/N=C/c2ccc(Br)cc2)cc1	103.0	1.0	-39.8	19.6	x	95.0	x	x	x	x
C#CCOCCOCCOCCNc1nc(N2CCN(C(=O)C([C@@H](C)O)n3cc([C@@H](N)CCCCN)nn3)CC2)nc(N2CCN(C(=O)[C@H](CO)n3cc([C@@H](N)C(C)C)nn3)CC2)n1 (stereo not given in full)	x	x	104.9*	52.5*	-1.6	x	-5.2	110.7*	8.3	3.0
COc1ccccc1-c1csc(-n2ncc(C#N)c2N)n1	70.0	-18.0	2.8	20.9	x	85.0	x	x	x	x
COc1cccc(-c2sc3ccc(OC)cc3c2-c2ccc(OCCN(C)C)cc2)c1	x	x	84.2*	75.4*	x	x	-0.5	90.1*	23.4	20.0
C#CCOCCOCCOCCNc1nc(N2CCOCC2)nc(N2CCN(C(=O)[C@H](CCCCN)n3cc(CN)nn3)CC2)n1	x	x	96.2*	48.5*	3.8	x	-2.3	89.1*	0.1	6.5
CC[C@@H](C)[C@@H]1CN([C@@H](C)CN2CCC[C@H]2CN2C(N)=NC[C@@H]2Cc2ccccc2)C(=N)N1CCCC1CCCC1	x	x	70.9*	61.6*	3.3	x	-2.4	72.6*	2.2	-1.6
O=C(CSc1ccc(-c2ccccc2)nn1)N1CCN(c2ccccc2)CC1	99.0	9.0	4.3	-1.6	-0.8	99.0	x	x	x	x
O=S(=O)(NCC(c1ccco1)N1CCc2ccccc21)c1ccccc1 (stereo not given)	x	x	-4.8	19.8	0.8	x	x	x	x	x
Cc1ccc(C(=O)NN=C2CCc3ccccc32)c(C)c1	x	x	x	x	0.3	x	x	x	x	x
COc1ccc(NC(=O)c2ccc(-c3ccc(-c4noc(C)n4)cc3C)cc2)cc1N1CCN(C)CC1	x	x	77.8*	56.9*	1.9	x	-4.4	44.6	26.4	2.0
C=CC(=O)Nc1ccc(N(C)c2ccnc(Nc3ccc(N4CCN(C)CC4)cc3)n2)cc1	x	x	85.3*	61.6*	-0.3	x	1.7	76.6*	24.8	5.8
COc1cccc(-c2nn3c(-c4ccco4)nnc3s2)c1	104.0	2.0	-2.8	10.5	-2.1	104.0	x	x	x	x
NC1=NC[C@@H](CC2CCCCC2)N1CCc1cc(C(F)(F)F)cc(C(F)(F)F)c1	x	x	91.2*	78.7*	5.8	x	-3.6	101.0*	50.5*	28.7	Apaf1 inh interf=>100
CC(CC(=O)Nc1ccc(Cl)c(C(F)(F)F)c1)=NNC(=O)c1cc2ccccc2cc1O	x	x	x	x	-18.7	x	x	x	x	x
C#CCOCCOCCOCCNc1nc(N2CCN(C(=O)[C@H](CCCCN)n3cc([C@@H](N)[C@H](C)CC)nn3)CC2)nc(N2CCN(C(=O)[C@H](CCCCN)n3cc([C@@H](N)CC(N)=O)nn3)CC2)n1	x	x	99.0*	44.1*	2.8	x	-1.3	106.7*	-0.3	-3.0
Cc1ccc(N(CC(O)CN2CCCCC2)S(=O)(=O)c2ccccc2)cc1 (stereo not given)	111.0	4.0	-0.8	12.3	0.5	104.0	x	x	x	x
COc1ccc(C=NNC(=O)c2cc3c(ccc4ccccc43)o2)cc1OC	x	x	x	x	-444.3	x	x	x	x	x
COc1ccc(-c2sc3cc4c(cc3c2-c2ccc(OCCN3CCOCC3)cc2)OCO4)cc1	x	x	u	13.6	x	x	x	x	x	x
COC(=O)C1=C(C)N(CC2CC2)C(=NCc2cccc(C(F)(F)F)c2)N[C@H]1c1ccccc1	x	x	66.5*	57.1*	-1.4	x	3.3	74.9*	13.6	12.1
CC(C)C[C@@H]1CN=C(N)N1C[C@@H]1CCCN1C[C@@H](C(C)C)N1C[C@@H](Cc2ccccc2)N(CCCC2CCCC2)C1=N	x	x	78.1*	54.8*	0.8	x	-4.5	76.5*	12.5	-1.2
CCCCOC(=O)c1ccc(NC(=O)C(=O)NCc2ccccn2)cc1	104.0	16.0	-2.6	-7.4	5.2	110.0	x	x	x	x
O=C(NCc1nc2ccccc2[nH]1)C1=C[C@@H](c2ccc(C(F)(F)F)cc2)C[C@@H](OCCCCO)O1	97.0	-4.0	9.9	17.3	1.4	102.0	x	x	x	x
SMILES	MEKK2wt PB1 HTS	MEKK2 mut-MEK5	UBC13 polyUb	Apaf-1 inh	UCH37 inh	MEKK3 PB1 HTS	Casp3 counter	UBC13 conf	Apaf-1 inh conf2	Rh110 interf inh	others
CCC(C)[C@H]1CN=C(N)N1CCc1cc(C(F)(F)F)cc(C(F)(F)F)c1 (stereo not given in full)	102.0	3.0	79.4*	56.5*	0.1	98.0	-3.1	46.5*	22.1	-2.5
CCCOc1ccc(NC(=O)CC2Nc3ccccc3NC2=O)cc1 (stereo not given)	93.0	-10.0	-15.1	-2.2	0.2	104.0	x	x	x	x
C=CCN1C(=O)CSc2ccc(C(=O)OCC)cc21	99.0	2.0	19.1	-9.1	0.4	103.0	x	x	x	x
CNCc1cc(Br)c(OCC(=O)Nc2ccccc2OC)c(OC)c1	118.0	8.0	65.2*	1.4	4.3	102.0	3.1	103.1*	x	x
N=c1n(CC(=O)c2ccc(Br)cc2)c2ccccc2n1Cc1ccccc1	x	x	57.1*	53.4*	-0.2	x	-2.6	61.2*	-34.4	19.0
CCCCCc1ccc(OCCCC[n+]2cccc(C)c2)c(CCCCC)c1	124.0	-10.0	59.4*	61.0*	2.4	72.0	-3.1	89.7*	40.2*	8.9	Apaf1 inh interf=>100
Cc1cc(C)cc(CN2C(=O)NC3(CCCCCC3)C2=O)c1	98.0	-3.0	-3.3	8.9	1.4	98.0	x	x	x	x
O=C(COc1ccc(Br)cc1Br)NN1C(=O)c2ccccc2C1=O	x	x	6.3	-2.4	0.2	x	x	x	x	x
CCC[C@@H](CN1CCC[C@H]1CN1C(N)=NC[C@H]1C(C)C)N1C[C@@H](Cc2ccccc2)N(CCCC2CCCC2)C1=N	x	x	64.7*	45.6*	4.0	x	-2.8	46.7*	13.0	-0.1
